CHOP UPR activ = activators of apoptotic arm of unfolded protein response (CHOP). AID 449763. activation, % at 10 µM. 330,000 compounds, 0.34% hits. CHO-CHOP luciferase reporter, UPR activation, luminescence; percent of tunicamycin response over DMSO baseline;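 active = at 10 µM dose, activation of 40% or more, normalized to positive control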
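Test system: CHO-CHOP cells, stable luciferase reporter of PERK-eIF2a-CHOP signalling | Quantity: 500 CHO-CHOP cells per well | Buffer or medium: F12 plus 10% serum | Compound dosing: 10 µM single point, 0.5% DMSO | Schedule: 6 h compound treatment, 37 °C | Signal: Luciferase luminescence | Control set: Tunicamycin high control, DMSO low control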
Mdm2 MdmX PPI = disrupts the human Mdm2-MdmX interaction; SaOS-2 split-luciferase Mdm2/MdmX complementation, luminescence; inhibition, % at 8 µM; O15151+Q00987; 330,000 compounds, 3% hits;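 active = inhibition of at least 50% at 8 µM in the primary screen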
Target sequence (O15151 whole entry, looked up): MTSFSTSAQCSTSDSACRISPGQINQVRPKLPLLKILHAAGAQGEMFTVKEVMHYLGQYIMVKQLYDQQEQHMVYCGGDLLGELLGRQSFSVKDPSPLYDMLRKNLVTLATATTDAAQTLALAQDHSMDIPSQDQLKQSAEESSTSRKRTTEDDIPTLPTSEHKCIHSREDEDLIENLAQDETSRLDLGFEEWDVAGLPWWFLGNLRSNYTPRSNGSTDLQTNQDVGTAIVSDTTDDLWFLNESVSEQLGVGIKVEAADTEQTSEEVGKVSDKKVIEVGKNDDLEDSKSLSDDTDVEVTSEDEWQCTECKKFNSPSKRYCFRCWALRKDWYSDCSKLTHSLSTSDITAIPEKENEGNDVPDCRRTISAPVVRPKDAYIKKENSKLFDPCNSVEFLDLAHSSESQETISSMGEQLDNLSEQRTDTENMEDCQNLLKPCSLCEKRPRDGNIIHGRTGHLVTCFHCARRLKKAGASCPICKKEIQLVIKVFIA
Target sequence (Q00987 whole entry, looked up): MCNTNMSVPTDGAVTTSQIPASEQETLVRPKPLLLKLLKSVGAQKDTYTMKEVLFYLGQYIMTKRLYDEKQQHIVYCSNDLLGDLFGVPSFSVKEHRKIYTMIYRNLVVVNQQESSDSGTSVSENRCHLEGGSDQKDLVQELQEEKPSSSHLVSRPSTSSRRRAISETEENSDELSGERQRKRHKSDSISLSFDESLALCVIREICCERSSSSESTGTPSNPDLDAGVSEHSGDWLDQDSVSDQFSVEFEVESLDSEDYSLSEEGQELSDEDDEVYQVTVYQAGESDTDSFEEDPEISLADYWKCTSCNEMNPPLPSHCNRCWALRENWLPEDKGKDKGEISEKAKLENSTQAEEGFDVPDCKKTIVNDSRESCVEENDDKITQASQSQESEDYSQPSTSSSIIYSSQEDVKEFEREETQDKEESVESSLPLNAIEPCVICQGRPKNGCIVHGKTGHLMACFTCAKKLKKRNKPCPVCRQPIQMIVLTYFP
ABHD5 PLIN5 PPI = inhibitors of human ABHD5-perilipin-5 interaction. Q00G26+Q8WTS1. AID 602281. Split G. princeps luciferase complementation, luminescence, 4 h. inhibition, % at 4 µM. 360,000 compounds, 0.78% hits;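 active = inhibition above the mean inhibition across every tested compound plus 3 SD, cut at about 22% in these data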
Exocytosis inh = lytic granule exocytosis inhibition | TALL-104 LAMP-1 surface exposure, flow cytometry; cells stimulated with thapsigargin and PMA | inhibition, % at 10 µM | 360,000 compounds, 0.66% hits | AID 651702;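 active = inhibition above about 55%, limit read from the data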
XBP1 UPR activ = activators of adaptive arm of unfolded protein response (XBP1); AID 463104; activation, % at 20 µM; 330,000 compounds, 0.33% hits; CHO-XBP1 luciferase reporter, IRE1-XBP1 UPR activation, luminescence; percent of tunicamycin response, DMSO as zero;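 active = versus positive control, 20 µM dose yields 30% or more activation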
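Material: CHO-XBP1 cells stably carrying IRE1-XBP1-driven luciferase reporter / Amount: 1000 cells per well / Compound: 20 µM, 1% DMSO / Times: 6 h treatment, 37 °C / Detection: luciferase luminescence / Measure: % activation of reporter signal versus tunicamycin and DMSO controls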
Mdm2-MdmX conf = confirmation of human Mdm2/MdmX interaction inhibitors; shares compounds with Mdm2 MdmX PPI; Mdm2-MdmX binding, luminescent assay; inhibition, % at 8 µM; 10,000 compounds, 55% hits; AID 489028; in the data active = inhibition above about 40%
Full FLuc ctr = full-length luciferase inhibition in Mdm2/MdmX counter-screen; SaOS-2 full-length luciferase counterscreen, luminescence; shares compounds with Mdm2 MdmX PPI; 6,200 compounds, 77% hits; inhibition, % at 8 µM;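 active = mean inhibition at 8 µM reaching about 37%, which flags the compound as non-specific, limit read from the data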;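 also: p53-null SaOS-2 cells with luciferase driven by a doxycycline-inducible promoter; compound on cells about two nights before reading with doxycycline added after day one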
Large screens that a line does not name were inactive (follow-up assays come after a bar, where shown). Most compounds without a hit are left out; they make up all but 4% or so of the library.

Cc1ccccc1Nc1nc(N)nc(COC(=O)c2cccn2C)n1	none
COC1OC2COC(c3ccccc3)OC2C(O)C1N (stereo not given)	none (no result: CHOP UPR activ, Mdm2 MdmX PPI, XBP1 UPR activ)
Cc1cc(C)n(-c2nc(NCCCN(C)C)c3c4c(sc3n2)CCCC4)n1	Mdm2 MdmX PPI 54.1 | Mdm2-MdmX conf inactive
NC(=O)C1CCN(c2nc(-c3ccc(F)cc3)cs2)CC1	none
CCOc1ccc(N(CC(=O)Nc2ccc(C)c(C)c2)S(=O)(=O)c2c(C)noc2C)cc1	none
CCOc1ccc(Nc2c3ccccc3nc3ccccc23)cc1	Mdm2 MdmX PPI 70.6 | Mdm2-MdmX conf 44.7 | Full FLuc ctr 59.2
CCOC(=O)Cc1csc(NC(=O)CCN2C(=O)c3cccc([N+](=O)[O-])c3C2=O)n1	none
COc1ccc(-c2csc(NNC3=NCCCCC3)n2)cc1	none (no result: ABHD5 PLIN5 PPI, Exocytosis inh)
COc1cc([C@@H]2c3cc4c(cc3[C@H](O)[C@H]3COC(=O)[C@H]23)OCO4)cc(OC)c1OC	Mdm2 MdmX PPI 74.6 | Mdm2-MdmX conf 53.6 | Full FLuc ctr 125.9
COc1ccc(S(=O)(=O)N(C)C[C@H]2Oc3ccc(NC(=O)Nc4ccc(C(F)(F)F)cc4)cc3C(=O)N([C@H](C)CO)C[C@@H]2C)cc1	Mdm2 MdmX PPI 74 | Mdm2-MdmX conf inactive
Clc1ccc(C2=Nn3c(nnc3-c3n[nH]c4c3CCC4)SC2)cc1	Mdm2 MdmX PPI 85 | Mdm2-MdmX conf 69 | Full FLuc ctr 45
COC(=O)c1ccc(COC(=O)CNC(=O)CNC(=O)c2ccc(C)cc2)cc1	none
COc1cc(SC)ccc1C(=O)Nc1nc2ccccc2[nH]1	Mdm2 MdmX PPI 100 | Mdm2-MdmX conf 99 | Full FLuc ctr inactive
CN1C(C(=O)Nc2ccc(OC(F)(F)F)cc2)=CC(c2cccs2)=NS1(=O)=O	Mdm2 MdmX PPI 58.1 | Mdm2-MdmX conf inactive | Full FLuc ctr 48.4
CCOc1ccc2c(c1)C(C)=CC(C)(C)N2S(=O)(=O)c1ccc(C)cc1	Mdm2 MdmX PPI 63 | Mdm2-MdmX conf 61 | Full FLuc ctr 121
Cc1cc2nc(NCCCO)n(CC(=O)c3cc(C(C)(C)C)c(O)c(C(C)(C)C)c3)c2cc1C	Mdm2 MdmX PPI 97.9 | Mdm2-MdmX conf 63.5 | Full FLuc ctr 41.0
COc1cc(OC)c(C(=O)OCC(=O)c2ccc3c(c2)NC(=O)CO3)cc1OC	none
Cc1ccccc1OCCn1cc(/C=C(\C#N)C(=O)NCc2ccco2)c2ccccc21	none
CCN1C(c2ccccc2)=C(c2ccccc2)S/C1=C\C=C1/SC(=S)N(C)C1=O	none
Clc1cccc(Cc2c(-c3cccc(Br)c3)nc3ccc(Cl)cn23)c1	none (no result: CHOP UPR activ, Mdm2 MdmX PPI, XBP1 UPR activ)
Cc1cc(C)c(S(=O)(=O)/N=C2\C=C(NS(=O)(=O)c3ccccc3)C(=O)c3ccccc32)c(C)c1	none
FC(F)Oc1ccc(/C=N/c2c(-c3ccc(OC(F)F)cc3)nc3n2CCS3)cc1	none
CCC(=O)NC(c1cc(Cl)c2cccnc2c1O)C1CC1 (stereo not given)	Mdm2 MdmX PPI 52.8 | Mdm2-MdmX conf 47.0 | Full FLuc ctr inactive
Cc1cccc(-n2c(C)cc(/C=C3/C(=N)N4C(c5ccccc5)=CSC4=NC3=O)c2C)c1	none
Cc1cc(NC(=O)c2ccc(C#N)cc2)n(-c2ccccn2)n1	Mdm2 MdmX PPI 63.3 | Mdm2-MdmX conf inactive
O=C1CC(c2cc(F)ccc2F)c2cc3c(cc2N1)CCC3 (stereo not given)	Mdm2 MdmX PPI 51.8 | Mdm2-MdmX conf 52.1 | Full FLuc ctr 71.9
COc1cc2nc(SCC(N)=O)n(CCC3=CCCCC3)c(=O)c2cc1OC	Mdm2 MdmX PPI 80 | Mdm2-MdmX conf inactive
C=CCOc1c(/C=N\NC(N)=O)cccc1OC	none
CCCCOC(=O)Nc1ccc(S(=O)(=O)Nc2nc(C)cc(C)n2)cc1	none
Cc1ccc(C(=O)NC2c3ccccc3-c3ccccc32)cc1	Mdm2 MdmX PPI 59 | Mdm2-MdmX conf 58 | Full FLuc ctr 54
Cn1cccc1/C=C1\SC(=Nc2cccc(O)c2)NC1=O	none
CC(C)OC(=O)/C=C1\C[C@@H](c2ccccc2C(F)(F)F)O[C@@H](c2ccccc2C(F)(F)F)O1	none (no result: CHOP UPR activ, Mdm2 MdmX PPI, XBP1 UPR activ)
Cc1cc(C)cc(NC2=NC3(CCCCC3)N=C(N)N2)c1	Mdm2 MdmX PPI 59 | Mdm2-MdmX conf 53 | Full FLuc ctr 73
CCOc1ccc(OCCC(=O)OCC(=O)Nc2cc(OCC)c(N3CCOCC3)cc2OCC)cc1	Mdm2 MdmX PPI 50.2 | Mdm2-MdmX conf 43.6 | Full FLuc ctr 53.7
CC1CN(S(=O)(=O)c2cc(C(=O)N(CCc3ccccc3)Cc3ccccc3)ccc2Cl)CC(C)O1 (stereo not given)	none
CCOC(=O)c1cc(-c2cc(OC)c(OC)c(OC)c2)nc2c1c(=O)[nH]c(=O)n2Cc1ccccc1	Mdm2 MdmX PPI 57 | Mdm2-MdmX conf 56 | Full FLuc ctr 86
COc1cc([C@@H]2c3cc4c(cc3[C@@H](O[C@@H]3O[C@@H]5CO[C@@H](C)O[C@H]5[C@H](O)[C@H]3O)[C@H]3COC(=O)[C@H]23)OCO4)cc(OC)c1O	Mdm2 MdmX PPI 78.1 | Mdm2-MdmX conf 60.4 | Full FLuc ctr inactive
COc1cccc(Sc2ccccc2/C=N/NC(N)=O)c1	Mdm2 MdmX PPI 52.6 | Mdm2-MdmX conf 67.2 | Full FLuc ctr 57.5
N#CC1=C(N2CCOCC2)/C(=C\c2ccccc2)CC1	none
C[C@H](O)[C@@H]1CN2CCc3c([nH]c4ccccc34)[C@@H]2C[C@@H]1N(C)C(=O)c1ccco1	none (no result: CHOP UPR activ, Mdm2 MdmX PPI, XBP1 UPR activ)
COc1ccccc1C(=O)Nc1nc2ccccc2[nH]1	Mdm2 MdmX PPI 98 | Mdm2-MdmX conf 95 | Full FLuc ctr inactive
O=C(Oc1c(-c2ccccc2Cl)oc2ccccc2c1=O)c1ccc(Cl)cc1	Mdm2 MdmX PPI 67 | Mdm2-MdmX conf 53 | Full FLuc ctr 48
COc1ccc(C(=O)Nc2cc(OC)ccc2OC)cc1	none
S=C(NCCc1ccccn1)Nc1ccccc1	none
COc1ccccc1NC(=O)Nc1ccc(C(=O)N2CCCCC2)cc1	none
Cc1ccccc1NC(=O)c1ccc(-c2ccc(Cl)cc2Cl)o1	none
N/C(=N\OC(=O)N1CCOCC1)c1ccc(Br)cc1	Mdm2 MdmX PPI 100 | Mdm2-MdmX conf 59 | Full FLuc ctr 134
CCc1nn2c(=O)cc(COc3cccc(NC(=O)c4ccco4)c3)nc2s1	none
